SENP1 inh: human SENP1 catalytic domain inhibitors, primary screen, biochemical, FRET, uHTS | Sentrin-specific protease 1 (Homo sapiens), Q9P0U3 | recombinant SENP1 catalytic domain, CyPet-SUMO1-YPet FRET cleavage | inhibition, % at 10 µM | hit rate 0.21% among 360,000;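 active = inhibition at least 30% at 10 µM, raw YFP signal under a set limit, fluorescence ratio 0.5 to 1.5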;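 also: 0% = enzyme with DMSO and 100% = no enzyme wells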
Target sequence (Q9P0U3 419-644 limits assumed): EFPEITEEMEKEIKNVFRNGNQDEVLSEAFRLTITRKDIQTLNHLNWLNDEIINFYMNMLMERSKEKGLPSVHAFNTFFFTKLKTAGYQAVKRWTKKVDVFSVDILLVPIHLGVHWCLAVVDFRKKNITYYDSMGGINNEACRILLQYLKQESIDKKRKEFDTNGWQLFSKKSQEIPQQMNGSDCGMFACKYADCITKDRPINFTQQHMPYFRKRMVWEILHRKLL
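Test system: hSENP1 catalytic domain, recombinant; Amount: 20 pM final SENP1 enzyme; Medium: Tris pH 8 buffer plus EDTA, NaCl, BME, BSA, NP40, catalase; Schedule: 50 min enzyme reaction, room temperature, light-protected; Technique: FRET fluorescence in CFP and YFP emission channels; Controls: no-enzyme wells low, DMSO-plus-enzyme wells high control.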
NRP1-CendR mod: modulators of CendR peptide binding to NRP-1, primary screen, biochemical, fluorescence polarization, uHTS; Neuropilin-1 (Homo sapiens), O14786; FAM-RPARPAR peptide binding to NRP-1; inhibition, % at 25 µM; hit rate 0.85% among 360,000; AID 602438, 2012;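 active = inhibition or corrected inhibition above about 18%, plus a signal ratio from 0.5 to 1.5, limit read from the data, passing the limit was not always enough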
SENP7 block: SENP7 protease inhibitors, primary screen, biochemical, luminescence, uHTS; AID 434973, 2010; inhibition, % at 5 µM; hit rate 1.5% among 330,000; recombinant SENP7, Z-RLRGG-aminoluciferin luminescence, 40 min;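 active = inhibition above about 50% at the single test dose, limit read from the data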;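 also: plate controls were DMSO with enzyme for no effect and no enzyme buffer wells for full effect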
SENP8 block-1: SENP8 protease inhibitors, primary screen, biochemical, luminescence | inhibition, % at 10 µM | Sentrin-specific protease 8 (Homo sapiens), Q96LD8 | hit rate 1.2% among 330,000 | purified SENP8, Z-RLRGG-aminoluciferin cleavage; in the data active = inhibition above about 50%
SENP8 block-2: human SENP8 protease inhibitors, primary screen, biochemical, fluorescence, Nedd8 protein substrate, uHTS. Sentrin-specific protease 8 (Homo sapiens), Q96LD8. recombinant SENP8. inhibition, % at 20 µM. hit rate 0.64% among 360,000; in the data active = inhibition mostly above about 40%, no sharp cut-off; inactive = mostly below about 27%
SENP6 block: SENP6 protease inhibitors, primary screen, biochemical, luminescence, uHTS; AID 2599, 2010; inhibition, % at 10 µM; Sentrin-specific protease 6 (Homo sapiens), Q9GZR1; hit rate 1.8% among 330,000; Recombinant SENP6 catalytic domain, aminoluciferin luminescence;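 active = inhibition above about 50% at the single tested dose, limit read from the data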;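 also: plate controls were DMSO wells with enzyme for no effect and DMSO wells lacking enzyme for full effect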
SENP8 conf: SENP8 protease inhibitors, retest, confirmation, biochemical, luminescence, single concentration; shares compounds with SENP7 block; inhibition, % at 12.5 µM; hit rate 40% among 6,200; Recombinant SENP8, Z-RLRGG-aminoluciferin luminescence, 60 min; AID 488912, 2010;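 active = mean inhibition across replicates above about 50%, limit read from the data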
SENP6 confirm: SENP6 protease inhibitors, confirmation, biochemical, luminescence, single concentration. shares compounds with SENP7 block. hit rate 58% among 6,200. recombinant SENP6, Z-RLRGG-aminoluciferin luminescence. inhibition, % at 12.5 µM. AID 488915, 2010
SENP7 conf: SENP7 protease inhibitors, retest, confirmation, biochemical, luminescence, single concentration. AID 488917, 2010. recombinant SENP7, Z-RLRGG-aminoluciferin luminescence, 40 min. shares compounds with SENP7 block. hit rate 69% among 6,200. inhibition, % at 12.5 µM
Casp3 SENP sel: caspase-3 protease inhibitors, confirmation, selectivity assay for SENP inhibitor project, biochemical, single concentration; purified caspase-3, Z-DEVD-aminoluciferin luminescence, 60 min; inhibition, % at 12.5 µM; shares compounds with SENP7 block; hit rate 60% among 6,200;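 active = mean inhibition above about 50%, limit read from the data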;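 also: plate controls were enzyme with DMSO for no effect and wells without caspase-3 for full effect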
Target sequence (P42574 28-227 limits assumed): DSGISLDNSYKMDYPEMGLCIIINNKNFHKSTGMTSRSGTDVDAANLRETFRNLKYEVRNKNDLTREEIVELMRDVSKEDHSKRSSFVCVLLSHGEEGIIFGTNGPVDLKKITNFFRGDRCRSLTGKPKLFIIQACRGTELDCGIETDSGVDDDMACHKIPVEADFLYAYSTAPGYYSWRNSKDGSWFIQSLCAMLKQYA
Luc interf: interferes with luciferase luminescence in SENP counter-screen | hit rate 39% among 6,200 | Pre-incubated SENP8/Z-RLRGG-aminoluciferin, luciferase luminescence interference | shares compounds with SENP7 block | inhibition, % at 12.5 µM;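 active = mean inhibition above about 50% when retested at one dose, limit read from the data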;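 also: plate controls were DMSO wells with completed reaction for no effect and substrate without enzyme for full effect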
* marks the source's active call; other numbers are inactive results; i = inactive; / = not tested or not shown. Most compounds without a hit are left out; they make up all but 3.3% or so of the library.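 The calls were made as follows, unless noted: active = mean inhibition above about 50% in the one-dose retest (limit read from the data); inactive = the rest.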

SMILES | SENP1 inh | NRP1-CendR mod | SENP7 block | SENP8 block-1 | SENP8 block-2 | SENP6 block | SENP8 conf | SENP6 confirm | SENP7 conf | Casp3 SENP sel | Luc interf
CCOC(=O)C1=CCN(S(=O)(=O)c2ccccc2Cl)C1c1ccc(C)cc1 (configuration not stated) | 1 | 18 | / | / | 14 | / | / | / | / | / | /
C/C(=N\NC(=O)c1ccccc1NC(=O)c1ccc(Cl)cc1)c1ccncc1 | 1 | 2 | 97* | 89* | 11 | 97* | 24 | 96* | 101* | 98* | 18
Cc1ccc(C(=O)NCc2ccccn2)cc1S(=O)(=O)N1CCOCC1 | 0 | 0 | -11 | -7 | 6 | -13 | / | / | / | / | /
CC(C)n1nnnc1-c1cccc(Cl)c1 | 2 | 8 | 17 | 2 | 20 | 7 | / | / | / | / | /
Cc1cc(NCCCCCCCNc2cc(C)nc3cc([N+](=O)[O-])ccc23)c2ccc([N+](=O)[O-])cc2n1 | 1 | 16 | / | / | i | / | / | / | / | / | /
C/C(=N\NC(=O)CNc1cccc2ccccc12)c1ccccc1 | -13 | -7 | 19 | 54* | -351 | 73* | 0 | 4 | 10 | 1 | 0
Cc1cccc(C)c1OCc1cc(C(=O)N2CCN(c3ccc(F)cc3)CC2)no1 | 1 | 0 | 31 | 33 | 4 | 55* | 49 | 47 | 81* | 64* | 59*
COc1ccc(NC(=O)Nc2ccc3c(c2)C(=O)N([C@H](C)CO)C[C@H](C)[C@@H](CN(C)S(=O)(=O)c2cccs2)O3)cc1 | 0 | -7 | -7 | 3 | 9 | -9 | / | / | / | / | /
COc1ccc(C(=O)N=c2sc3ccccc3n2C)cc1 | 3 | -9 | 77* | 69* | -433 | 1 | 15 | 23 | 24 | 17 | 9
COc1cccc(/C=N/Nc2ccccc2C(=O)O)c1O | 0 | -5 | 79* | 88* | 10 | 93* | 94* | 94* | 99* | 92* | 93*
COc1ccc(C(=O)O/N=C(\C)c2nccs2)cc1 | 8 | 1 | 97* | 87* | 6 | 79* | 73* | 96* | 100* | 96* | 43
COc1ccc(C2C(=O)NN=C2C)cc1 (configuration not stated) | 2 | 7 | / | / | 7 | / | / | / | / | / | /
C[C@]12CC[C@H](OC(=O)CCC(=O)O)CC1=CCC1C2CC[C@@]2(C)C1CC[C@@H]2N (some centres not stated) | 1 | 1 | -5 | 17 | 26 | -17 | / | / | / | / | /
Cc1ccc(N=Nc2c(C)[nH]n(-c3ccccc3)c2=O)cc1Br | 1 | 16 | 1 | 14 | 24 | 3 | / | / | / | / | /
Clc1cccc(OCc2nc(-c3ccncc3)no2)c1 | 1 | -9 | 4 | -12 | 7 | -13 | / | / | / | / | /
CCC(C)CNC(=O)c1[nH]c(C(F)(F)F)nc1-c1ccccc1 (configuration not stated) | 3 | 9 | / | / | 16 | / | / | / | / | / | /
Cc1ccccc1CN1C(=O)CSCC1(C)C(=O)NC(C)C (configuration not stated) | -2 | 1 | / | / | 19 | / | / | / | / | / | /

Compound activity deposited in PubChem by Sanford-Burnham Center for Chemical Genomics.
